Activity calls are given as the source filed them. No cut-off for these calls is given here.
Columns and labels:
[1] = biological target: T1, Broad substrate specificity ATP-binding cassette transporter ABCG2 (Homo sapiens, UniProt Q9UNQ0); test: Inhibition of ABCG2-mediated mitoxantrone efflux in HEK293 cells by flow cytometry; format: cell-based
T1 sequence (Q9UNQ0 whole entry): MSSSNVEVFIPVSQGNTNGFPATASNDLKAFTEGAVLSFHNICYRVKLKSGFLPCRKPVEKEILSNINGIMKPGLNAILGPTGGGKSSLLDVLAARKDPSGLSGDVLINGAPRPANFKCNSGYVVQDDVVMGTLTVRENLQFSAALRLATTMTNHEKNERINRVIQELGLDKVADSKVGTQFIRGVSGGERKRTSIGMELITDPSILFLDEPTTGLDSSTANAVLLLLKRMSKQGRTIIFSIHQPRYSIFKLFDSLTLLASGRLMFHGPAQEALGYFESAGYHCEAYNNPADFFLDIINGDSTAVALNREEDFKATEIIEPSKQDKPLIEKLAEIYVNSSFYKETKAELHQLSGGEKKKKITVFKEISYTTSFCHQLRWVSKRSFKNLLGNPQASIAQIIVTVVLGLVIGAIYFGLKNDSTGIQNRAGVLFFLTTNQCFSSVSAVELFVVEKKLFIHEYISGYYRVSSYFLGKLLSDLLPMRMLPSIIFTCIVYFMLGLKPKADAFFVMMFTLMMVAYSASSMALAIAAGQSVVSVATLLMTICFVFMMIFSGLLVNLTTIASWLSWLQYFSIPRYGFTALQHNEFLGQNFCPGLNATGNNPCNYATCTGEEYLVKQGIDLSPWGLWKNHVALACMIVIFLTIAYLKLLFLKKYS
Method in brief: (§1)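 HEK293-ABCG2 cells seeded at 1 × 10^5 cells/well and grown 48 h, then loaded with 5 μM mitoxantrone for 30 min at 37 °C with or without compound. Cells washed in PBS and trypsinized; intracellular fluorescence read by flow cytometry on at least 10,000 events.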

P-glycoprotein (ABCB1) [2] = biological target: T2, P-glycoprotein (ABCB1) (Homo sapiens, UniProt P08183); test: Inhibition of P-glycoprotein/ABCB1-mediated mitoxantrone efflux in HEK293 cells at 1 uM by flow cytometry relative to 5 uM of GF120918; format: cell-based; settings: HEK293 cells with P-glycoprotein/ABCB1-mediated efflux, probe mitoxantrone
P-glycoprotein (ABCB1) [3] = biological target: T2, P-glycoprotein (ABCB1); test: Inhibition of P-glycoprotein/ABCB1-mediated mitoxantrone efflux in HEK293 cells at 5 uM by flow cytometry relative to 5 uM of GF120918; format: cell-based; settings: HEK293 cells with P-glycoprotein/ABCB1-mediated efflux, probe mitoxantrone
MRP1 (ABCC1) = MRP1 (ABCC1) (Homo sapiens, UniProt P33527); test: Inhibition of MRP1/ABCC1-mediated calcein efflux in HEK293 cells at 1 uM by flow cytometry relative to untreated control; format: cell-based; settings: HEK293 cells with MRP1/ABCC1-mediated efflux, probe calcein
[4] = Cytotoxicity against human HEK293 cells transfected with ABCG2 after 72 hrs by MTT assay; format: ADME, cell-based; settings: read-out: IG50
Method in brief: (§2)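 HEK293-ABCG2 cells (DMEM high glucose, 10% FBS, 0.75 mg/mL G418) seeded at 1 × 10^4 cells/well, left overnight, then exposed to increasing compound concentrations (up to 100 μM) for 72 h at 37 °C, 5% CO2. Viability read by MTT colorimetric assay and expressed as % of control cells in medium with 0.1% DMSO (v/v).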

HEK293 [5] = test: Cytotoxicity against human HEK293 cells transfected with ABCG2 at 10 uM after 72 hrs by MTT assay; format: ADME, cell-based; settings: hek293, 72 h; method in brief: as §2
[6] = system: P-glycoprotein 1 (Homo sapiens); test: Inhibition of P-glycoprotein/ABCB1-mediated mitoxantrone efflux in HEK293 cells at 5 uM by flow cytometry relative to untreated control; settings: HEK293 cells with P-glycoprotein/ABCB1-mediated efflux, probe mitoxantrone
ABCG2 [7] = biological target: T3, ABCG2 (Homo sapiens, UniProt Q9UNQ0); test: Inhibition of ABCG2-mediated mitoxantrone efflux in HEK293 cells at 1 uM by flow cytometry relative to 5 uM of GF120918; format: cell-based; settings: HEK293 cells with ABCG2-mediated efflux, probe mitoxantrone
T3 sequence (Q9UNQ0 whole entry): T1 sequence (Q9UNQ0 whole entry)
Method in brief: as §1, with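 “events. […] IC50 from a concentration range; mean ± SD, n ≥ 3.” for “events.”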

ABCG2 [8] = biological target: T3, ABCG2; test: Inhibition of ABCG2-mediated mitoxantrone efflux in HEK293 cells at 5 uM by flow cytometry relative to 5 uM of GF120918; format: cell-based; settings: HEK293 cells with ABCG2-mediated efflux, probe mitoxantrone
Method in brief: as §1, with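 “events. […] IC50 from a concentration range; mean ± SD, n ≥ 3.” for “events.”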

HEK293 [9] = test: Effect on ABCG2 expression in human HEK293 cells at 0.2 to 10 uM after 72 hrs by Western blotting analysis; format: functional, cell-based
HEK293 [10] = test: Drug uptake in human HEK293 cells transfected with ABCG2 after 30 mins by LC-ESI-MS/MS analysis relative to control; format: ADME, cell-based; settings: hek293, 0.5 h
HEK293 [11] = test: Drug uptake in human HEK293 cells transfected with ABCG2 after 30 mins by LC-ESI-MS/MS analysis in presence of GF120918 relative to control; format: ADME, cell-based; settings: hek293, 0.5 h
[12] = biological target: T1, Broad substrate specificity ATP-binding cassette transporter ABCG2; test: Noncompetitive inhibition of ABCG2 expressed in HEK293 cells in presence of mitoxantrone; format: cell-based
ABCG2 [13] = test: Therapeutic index, ratio of GI50 for human HEK293 cells transfected with ABCG2 to IC50 for ABCG2-mediated mitoxantrone efflux in HEK293 cells; format: cell-based; settings: HEK293 cells transfected with ABCG2, probe mitoxantrone
Method in brief: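 Therapeutic index is IG50 for cytotoxicity (72-h MTT in HEK293-ABCG2 cells) divided by IC50 for inhibition of ABCG2-mediated mitoxantrone efflux measured by flow cytometry.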

[14] = biological target: T1, Broad substrate specificity ATP-binding cassette transporter ABCG2; test: Inhibition of ABCG2 expressed in human HEK293 assessed as potentiation of mitoxantrone-mediated cytotoxicity at 0.2 uM after 72 hrs by MTT assay relative to control; format: cell-based; settings: hek293, 72 h
Method in brief: (§3)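 Chemosensitization: HEK293-ABCG2 cells seeded at 1 × 10^4 cells/well, left overnight, then co-treated for 72 h at 37 °C, 5% CO2 with compound plus increasing mitoxantrone or SN-38 (0−0.5 μM). Viability measured by MTT and expressed as % of untreated control. Mean ± SD from at least three independent experiments, each in triplicate.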

HEK293 [15] = test: Drug metabolism in human HEK293 cells transfected with ABCG2 at 0.2 to 1 uM after 72 hrs; format: ADME, cell-based; settings: hek293, 72 h
[16] = biological target: T1, Broad substrate specificity ATP-binding cassette transporter ABCG2; test: Inhibition of ABCG2 expressed in human HEK293 assessed as potentiation of SN-38-mediated cytotoxicity at 0.2 uM after 72 hrs by MTT assay relative to control; format: cell-based; settings: hek293, 72 h; method in brief: as §3
HEK293 [17] = test: Cytotoxicity against human control HEK293 cells assessed as cell death at 100 uM after 72 hrs by MTT assay; settings: hek293, 72 h

T2 sequence (P08183 whole entry): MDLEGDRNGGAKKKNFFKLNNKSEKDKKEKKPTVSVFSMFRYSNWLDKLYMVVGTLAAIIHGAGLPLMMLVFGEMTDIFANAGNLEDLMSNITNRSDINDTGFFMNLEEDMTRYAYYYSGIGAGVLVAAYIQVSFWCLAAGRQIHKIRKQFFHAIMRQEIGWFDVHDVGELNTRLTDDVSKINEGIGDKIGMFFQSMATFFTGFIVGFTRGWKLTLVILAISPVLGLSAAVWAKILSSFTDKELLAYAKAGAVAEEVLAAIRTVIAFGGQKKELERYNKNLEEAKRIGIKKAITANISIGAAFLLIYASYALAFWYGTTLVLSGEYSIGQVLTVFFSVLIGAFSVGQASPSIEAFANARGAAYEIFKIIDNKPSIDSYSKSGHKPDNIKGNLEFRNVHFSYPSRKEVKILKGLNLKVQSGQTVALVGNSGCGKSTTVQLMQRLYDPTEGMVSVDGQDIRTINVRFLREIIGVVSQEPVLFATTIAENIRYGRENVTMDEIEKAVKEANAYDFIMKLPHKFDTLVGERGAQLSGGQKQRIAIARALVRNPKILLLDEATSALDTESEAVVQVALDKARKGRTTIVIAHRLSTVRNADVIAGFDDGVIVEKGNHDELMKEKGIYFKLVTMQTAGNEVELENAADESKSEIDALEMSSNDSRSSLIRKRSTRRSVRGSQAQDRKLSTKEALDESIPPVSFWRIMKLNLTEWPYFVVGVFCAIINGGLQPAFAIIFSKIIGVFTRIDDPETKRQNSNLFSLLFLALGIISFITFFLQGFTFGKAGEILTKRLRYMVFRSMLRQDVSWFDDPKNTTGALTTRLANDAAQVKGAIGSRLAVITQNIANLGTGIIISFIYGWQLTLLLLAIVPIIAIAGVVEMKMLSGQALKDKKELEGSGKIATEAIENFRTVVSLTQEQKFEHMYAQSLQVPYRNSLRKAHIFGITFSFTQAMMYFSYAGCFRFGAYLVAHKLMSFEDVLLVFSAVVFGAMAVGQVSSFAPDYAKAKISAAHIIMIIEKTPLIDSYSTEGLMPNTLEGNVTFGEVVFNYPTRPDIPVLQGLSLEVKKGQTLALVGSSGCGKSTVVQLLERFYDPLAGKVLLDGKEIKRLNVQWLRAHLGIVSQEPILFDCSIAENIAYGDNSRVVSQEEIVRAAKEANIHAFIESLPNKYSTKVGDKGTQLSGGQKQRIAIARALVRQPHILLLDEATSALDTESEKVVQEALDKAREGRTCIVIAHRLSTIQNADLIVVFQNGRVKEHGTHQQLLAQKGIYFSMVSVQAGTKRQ
Chain of MRP1 (ABCC1) (P33527 whole entry): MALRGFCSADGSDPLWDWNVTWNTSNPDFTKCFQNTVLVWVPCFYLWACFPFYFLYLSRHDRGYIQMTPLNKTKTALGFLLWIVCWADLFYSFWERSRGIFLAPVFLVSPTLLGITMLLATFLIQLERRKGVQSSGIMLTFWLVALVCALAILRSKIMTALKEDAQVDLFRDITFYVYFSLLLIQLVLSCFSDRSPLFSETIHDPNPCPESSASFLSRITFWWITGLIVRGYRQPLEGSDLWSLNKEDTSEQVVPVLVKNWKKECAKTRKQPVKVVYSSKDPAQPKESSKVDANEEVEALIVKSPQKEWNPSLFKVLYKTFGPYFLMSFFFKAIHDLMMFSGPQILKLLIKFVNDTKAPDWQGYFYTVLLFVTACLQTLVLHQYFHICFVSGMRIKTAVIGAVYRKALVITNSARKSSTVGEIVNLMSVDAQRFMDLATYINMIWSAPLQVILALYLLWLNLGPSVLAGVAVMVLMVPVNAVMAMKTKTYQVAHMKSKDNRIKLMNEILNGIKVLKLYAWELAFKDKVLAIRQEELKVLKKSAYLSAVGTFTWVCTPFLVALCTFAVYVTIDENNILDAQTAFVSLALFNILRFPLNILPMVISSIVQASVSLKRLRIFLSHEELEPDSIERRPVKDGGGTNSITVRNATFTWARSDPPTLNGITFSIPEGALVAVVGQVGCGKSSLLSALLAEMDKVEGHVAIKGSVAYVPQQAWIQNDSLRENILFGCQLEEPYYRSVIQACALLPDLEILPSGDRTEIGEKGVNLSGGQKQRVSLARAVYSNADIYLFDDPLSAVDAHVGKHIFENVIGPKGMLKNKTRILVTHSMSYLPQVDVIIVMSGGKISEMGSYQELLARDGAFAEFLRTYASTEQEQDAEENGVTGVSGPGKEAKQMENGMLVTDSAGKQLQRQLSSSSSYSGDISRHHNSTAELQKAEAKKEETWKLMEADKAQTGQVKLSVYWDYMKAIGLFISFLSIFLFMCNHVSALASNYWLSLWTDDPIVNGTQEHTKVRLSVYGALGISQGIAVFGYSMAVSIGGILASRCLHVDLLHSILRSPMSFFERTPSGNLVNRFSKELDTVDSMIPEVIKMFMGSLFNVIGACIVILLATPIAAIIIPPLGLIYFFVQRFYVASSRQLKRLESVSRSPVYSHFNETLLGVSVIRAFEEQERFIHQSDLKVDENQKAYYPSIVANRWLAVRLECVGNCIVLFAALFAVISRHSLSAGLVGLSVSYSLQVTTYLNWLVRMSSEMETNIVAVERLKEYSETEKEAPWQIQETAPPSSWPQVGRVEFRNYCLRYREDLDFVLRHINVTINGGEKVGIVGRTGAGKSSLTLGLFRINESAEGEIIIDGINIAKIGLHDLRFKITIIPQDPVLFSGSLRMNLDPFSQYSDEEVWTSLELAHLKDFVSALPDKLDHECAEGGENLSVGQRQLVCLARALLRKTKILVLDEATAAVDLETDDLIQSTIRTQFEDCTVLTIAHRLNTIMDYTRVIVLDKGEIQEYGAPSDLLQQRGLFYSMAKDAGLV

inhibition at 1 µM (MRP1 (ABCC1)) | SMILES | IC50 [1] | inhibition at 1 µM (P-glycoprotein (ABCB1) [2]) | inhibition at 5 µM (P-glycoprotein (ABCB1) [3]) | inhibition at 5 µM [6] | inhibition at 1 µM (ABCG2 [7]) | inhibition at 5 µM (ABCG2 [8]) | further results
1.91% | COc1ccc2[nH]cc(CCNC(=O)c3cc(=O)c4c(OCc5ccccc5)cccc4o3)c2c1 | 180 nM | -9.11% | -19.4% | 5.14% | – | – | GI50 at 72 h [4]: 35 µM; Activity (HEK293 [5]): Non-toxic
5.57% | COc1ccc(CCNC(=O)c2cc(=O)c3c(OCCc4ccc(OC)c(OC)c4)cccc3o2)cc1OC | 470 nM | -16.6% | -0.11% | 10.8% | – | – | –
– | O=C(O)c1cc(=O)c2c(O)cccc2o1 | – | – | – | – | -1.2% | -2% | –
– | O=C(c1cc(=O)c2c(O)cccc2o1)N1CCN(c2ccccc2)CC1 | – | – | – | – | 5.5% | 9.8% | –
– | COc1ccc2c3c([nH]c2c1)[C@H](CC(C)C)N1C(=O)[C@H](CCC(=O)OC(C)(C)C)NC(=O)[C@@H]1C3 | – | – | – | – | – | – | GI50 at 72 h [4]: 18 µM
– | COc1ccc(CCOc2cccc3oc(C(=O)O)cc(=O)c23)cc1OC | – | – | – | – | 6.1% | 26.7% | –
2.36% | COc1ccc2[nH]cc(CCNC(=O)c3cc(=O)c4c(OCCc5ccccc5)cccc4o3)c2c1 | 160 nM | -14% | -14.8% | 5.12% | – | – | –
10.8% | COc1ccc(CCNC(=O)c2cc(=O)c3c(OCc4ccccc4)cccc3o2)cc1OC | – | -25.5% | -22.9% | – | – | – | GI50 at 72 h [4]: 60 µM; Activity (HEK293 [5]): 35%; Activity (HEK293 [9]): inactive; Drug uptake (HEK293 [10]): Not Active; Drug uptake (HEK293 [11]): Not Active; inhibition (INH) [12]: Active
– | CC(C)=CCc1c(O)cc2oc(-c3ccccc3)cc(=O)c2c1O | – | – | – | – | – | – | selectivity ratio (ABCG2 [13]): 40
– | O=C(c1cc(=O)c2c(OCc3ccccc3)cccc2o1)N1CCN(c2ccccc2)CC1 | – | – | – | – | 21.3% | 66.1% | –
1.13% | COc1ccc2[nH]cc(CCNC(=O)c3cc(=O)c4c(OCc5ccc(C)cc5)cccc4o3)c2c1 | 200 nM | -4.29% | -21.9% | 3.09% | – | – | –
– | O=C(c1cc(=O)c2c(OCc3ccccc3)cccc2o1)N1CCN(Cc2ccccc2)CC1 | – | – | – | – | 16.5% | 48.3% | –
– | O=C(c1cc(=O)c2c(OCc3ccccc3)cccc2o1)N1CCN(c2ccccn2)CC1 | – | – | – | – | 18.1% | 46.2% | –
2.58% | COc1ccc2[nH]cc(CCNC(=O)c3cc(=O)c4c(OCc5ccc(Br)cc5)cccc4o3)c2c1 | 110 nM | -1.75% | -16.1% | 2.86% | – | – | selectivity ratio (ABCG2 [13]): 2000; inhibition (INH) [14]: Active; Drug metabolism (HEK293 [15]): Not Active; inhibition (INH) [16]: Active; Activity (HEK293 [9]): inactive; Drug uptake (HEK293 [10]): Not Active; Drug uptake (HEK293 [11]): Not Active; inhibition (INH) [12]: Active; Activity (HEK293 [17]): < 25%
3.37% | COc1ccc(CCNC(=O)c2cc(=O)c3c(O)cccc3o2)cc1OC | – | -20.5% | -29% | 5.47% | 34.4% | 62.5% | –

From ChEMBL document CHEMBL2010704 (J Med Chem, 2012)
